Data published in ChEMBL document CHEMBL5126601 (ACS Med Chem Lett, 2022).
The source made the active and inactive calls. No cut-off for these calls is given here.

target: T1, Adenosine receptor A2b (Homo sapiens, UniProt P29275); assay: Binding affinity to human wild type adenosine A2B receptor expressed in Expi293F cells assessed as inhibition constant by surface plasmon resonance assay; details: not given
T1 sequence (P29275 whole entry): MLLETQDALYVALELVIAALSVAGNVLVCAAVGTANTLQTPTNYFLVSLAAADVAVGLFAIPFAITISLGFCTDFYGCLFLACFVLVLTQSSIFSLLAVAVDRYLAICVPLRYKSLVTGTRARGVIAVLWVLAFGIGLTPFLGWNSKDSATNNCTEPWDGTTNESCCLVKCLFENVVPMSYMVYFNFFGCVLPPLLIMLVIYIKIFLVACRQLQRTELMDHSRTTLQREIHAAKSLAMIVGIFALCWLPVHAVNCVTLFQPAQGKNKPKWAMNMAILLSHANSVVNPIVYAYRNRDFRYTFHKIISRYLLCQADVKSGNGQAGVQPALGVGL

SMILES | Ki [µM]
N#Cc1c(N)nc(SCc2ncc[nH]2)c(C#N)c1-c1ccc(O)cc1 | 0.012

target: T2, Adenosine receptor A2a (Homo sapiens, UniProt P29274); assay: Antagonist activity at human adenosine A2A receptor expressed in HEK293T cells assessed as inhibition of 500 nM NECA-induced cAMP accumulation by GloSensor cAMP accumulation assay; details: filed as antagonist
T2 sequence (P29274 whole entry): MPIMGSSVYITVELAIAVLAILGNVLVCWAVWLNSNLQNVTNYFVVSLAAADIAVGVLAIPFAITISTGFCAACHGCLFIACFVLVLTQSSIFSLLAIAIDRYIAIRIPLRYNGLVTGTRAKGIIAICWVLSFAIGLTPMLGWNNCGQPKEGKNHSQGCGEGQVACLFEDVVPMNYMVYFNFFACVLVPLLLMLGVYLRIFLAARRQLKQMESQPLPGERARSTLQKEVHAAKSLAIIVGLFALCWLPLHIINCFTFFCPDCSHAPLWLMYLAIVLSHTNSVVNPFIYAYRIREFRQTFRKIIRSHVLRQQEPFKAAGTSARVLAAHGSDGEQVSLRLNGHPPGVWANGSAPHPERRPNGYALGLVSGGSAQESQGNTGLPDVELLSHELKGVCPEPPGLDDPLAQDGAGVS

SMILES | Activity
O=C1NC(=O)C(c2cccc(Cl)c2)=C1Nc1ccc(O)c(Cl)c1 | Active
Fc1ccc(-c2nn3ccccc3c2-c2ccncc2)cc1 [GW434756X] | Active

target: T3, Adenosine receptor A1 (Homo sapiens) (UniProt P30542); assay: Binding affinity to human wild type adenosine A1 receptor expressed in Expi293F cells assessed as affinity on-rate by surface plasmon resonance assay; details: not given
T3 sequence (whole entry): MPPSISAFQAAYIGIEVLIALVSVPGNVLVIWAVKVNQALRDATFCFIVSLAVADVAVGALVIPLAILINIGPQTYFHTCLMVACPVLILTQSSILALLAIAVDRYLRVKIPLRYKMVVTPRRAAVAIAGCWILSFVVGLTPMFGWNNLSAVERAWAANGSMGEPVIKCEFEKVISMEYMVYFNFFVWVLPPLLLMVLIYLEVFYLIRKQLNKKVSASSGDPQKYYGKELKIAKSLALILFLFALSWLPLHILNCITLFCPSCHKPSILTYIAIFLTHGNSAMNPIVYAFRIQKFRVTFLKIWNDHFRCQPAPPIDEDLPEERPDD

SMILES | K
O=C1NC(=O)C(c2cccc(Cl)c2)=C1Nc1ccc(O)c(Cl)c1 | 1.21 10^5/M/s
Fc1ccc(-c2nn3ccccc3c2-c2ccncc2)cc1 [GW434756X] | 1.63 10^6/M/s
O=C(Nc1n[nH]c2nc(-c3ccco3)c(Br)cc12)C1CC1 | 4.25 10^4/M/s
COc1cc(/C=N/Nc2ncnc3c2cnn3-c2ccccc2)ccc1O | 5.33 10^4/M/s
O[C@H]1CC[C@H](Nc2nc(-c3ccccc3)nc3[nH]ccc23)CC1 | 6.27 10^5/M/s

system: HEK-293T; assay: Effect on cAMP accumulation in HEK293T cells by GloSensor cAMP accumulation assay; type: functional, cell-based; details: Homo sapiens
Procedure, shortened: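 HEK293T cells transiently expressing the A2A receptor, with a GloSensor luciferase cAMP read-out. Compound concentration series were tested against NECA at EC80 (500 nM) or EC20 (3 nM), and for agonist activity alone. Cells lacking transfected A2A served as control. Responses are expressed as a percentage of the maximum NECA response, as mean ± SEM of at least three independent experiments in technical duplicate.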

SMILES | Activity
CCNC(=O)[C@H]1O[C@@H](n2cnc3c(N)ncnc32)[C@H](O)[C@@H]1O | Active

target: T1, Adenosine receptor A2b; assay: Binding affinity to human wild type adenosine A2B receptor expressed in Expi293F cells assessed as affinity on-rate by surface plasmon resonance assay; details: not given

SMILES | ka
Fc1ccc(-c2nn3ccccc3c2-c2ccncc2)cc1 [GW434756X] | 1.52 10^5/M/s
N#Cc1c(N)nc(SCc2ncc[nH]2)c(C#N)c1-c1ccc(O)cc1 | 1.1 10^5/M/s

target: Glycogen synthase kinase-3 alpha (Homo sapiens, UniProt P49840); assay: Inhibition of recombinant human GSKalpha; details: not given
Sequence (P49840 whole entry): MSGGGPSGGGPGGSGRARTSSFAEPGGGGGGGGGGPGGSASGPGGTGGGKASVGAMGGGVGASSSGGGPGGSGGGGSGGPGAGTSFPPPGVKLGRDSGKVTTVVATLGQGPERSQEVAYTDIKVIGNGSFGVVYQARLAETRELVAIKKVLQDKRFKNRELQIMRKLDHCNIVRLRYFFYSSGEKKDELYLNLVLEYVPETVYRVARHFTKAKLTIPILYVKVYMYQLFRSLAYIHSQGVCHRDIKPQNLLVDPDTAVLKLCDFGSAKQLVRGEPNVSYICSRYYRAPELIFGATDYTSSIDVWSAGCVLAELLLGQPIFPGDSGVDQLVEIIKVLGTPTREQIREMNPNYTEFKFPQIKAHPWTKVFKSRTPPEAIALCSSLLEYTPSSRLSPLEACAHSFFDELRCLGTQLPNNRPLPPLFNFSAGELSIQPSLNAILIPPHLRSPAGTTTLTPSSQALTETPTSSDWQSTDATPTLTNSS

SMILES | IC50 [µM]
COc1cc(/C=N/Nc2ncnc3c2cnn3-c2ccccc2)ccc1O | 0.1

target: T4, Adenosine receptor A1 (Homo sapiens, UniProt P30542); assay: Binding affinity to human wild type adenosine A1 receptor expressed in Expi293F cells assessed as affinity on-rate by surface plasmon resonance assay; details: not given
T4 sequence (P30542 whole entry): T3 sequence (whole entry)

SMILES | ka
O[C@H]1CC[C@H](Nc2nc(-c3ccccc3)nc3[nH]ccc23)CC1 | 6.27 10^5/M/s

target: T1, Adenosine receptor A2b; assay: Binding affinity to human wild type adenosine A2B receptor expressed in Expi293F cells assessed as dissociation constant by surface plasmon resonance assay; details: not given

SMILES | Kd [µM]
O=c1cc(NCc2ccccc2)nc2ccccn12 | 199
Cn1c(=O)[nH]c2ccccc2c1=O | 148
Fc1ccc(-c2nn3ccccc3c2-c2ccncc2)cc1 [GW434756X] | 0.28
O=C(Nc1ccccc1)Nc1ccccn1 | 43.3
CS(=O)(=O)c1ccc(C(=O)Nc2cccc(Cl)c2)cc1 | 19.3
N#Cc1c(N)nc(SCc2ncc[nH]2)c(C#N)c1-c1ccc(O)cc1 | 0.0782
CC(C)n1ncc2cc(C(=O)NCc3ccco3)cnc21 | 80
Nc1nc(N)nc(-c2ccccc2)n1 [BENZOGUANAMINE] | 107

target: T2, Adenosine receptor A2a; assay: Antagonist activity at human adenosine A2A receptor expressed in HEK293T cells assessed as inhibition of EC20 concentration of NECA-induced cAMP accumulation at 0.63 mM by GloSensor cAMP accumulation assay; type: functional, cell-based; details: filed as antagonist
Procedure, shortened: (§1)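 HEK293T cells expressing A2A, GloSensor luciferase cAMP read-out; concentration–response curves run against EC20 NECA (3 nM). Data as % of maximum NECA response; mean ± SEM of at least three independent experiments in technical duplicate. Maximum tested concentration 0.63 mM where compound supply was limited; compounds also checked in cells lacking transfected A2A.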

SMILES | Activity
Fc1ccc(-c2nn3ccccc3c2-c2ccncc2)cc1 [GW434756X] | Active

target: T5, Adenosine receptor A2b (Homo sapiens) (UniProt P29275); assay: Binding affinity to human wild type adenosine A2B receptor expressed in Expi293F cells assessed as affinity off-rate by surface plasmon resonance assay; details: not given
T5 sequence (whole entry): T1 sequence (P29275 whole entry)

SMILES | K [s⁻¹]
N#Cc1c(N)nc(SCc2ncc[nH]2)c(C#N)c1-c1ccc(O)cc1 | 0.0086

target: T3, Adenosine receptor A1 (Homo sapiens); assay: Binding affinity to human wild type adenosine A1 receptor expressed in Expi293F cells assessed as affinity off-rate by surface plasmon resonance assay; details: not given

SMILES | K [s⁻¹]
O=C1NC(=O)C(c2cccc(Cl)c2)=C1Nc1ccc(O)c(Cl)c1 | 0.27
Fc1ccc(-c2nn3ccccc3c2-c2ccncc2)cc1 [GW434756X] | 0.01
O=C(Nc1n[nH]c2nc(-c3ccco3)c(Br)cc12)C1CC1 | 0.09
COc1cc(/C=N/Nc2ncnc3c2cnn3-c2ccccc2)ccc1O | 0.06
O[C@H]1CC[C@H](Nc2nc(-c3ccccc3)nc3[nH]ccc23)CC1 | 0.0034

target: T2, Adenosine receptor A2a; assay: Antagonist activity at human adenosine A2A receptor expressed in HEK293T cells assessed as inhibition of EC20 concentration of NECA-induced cAMP accumulation by GloSensor cAMP accumulation assay; type: functional, cell-based; details: filed as antagonist; procedure, shortened: as §1

SMILES | Activity
Nc1nc(N)nc(-c2ccccc2)n1 [BENZOGUANAMINE] | Active

target: T6, Adenosine receptor A3 (Homo sapiens) (UniProt P0DMS8); assay: Binding affinity to human wild type adenosine A3 receptor expressed in Expi293F cells assessed as affinity on-rate by surface plasmon resonance assay; details: not given
T6 sequence (whole entry): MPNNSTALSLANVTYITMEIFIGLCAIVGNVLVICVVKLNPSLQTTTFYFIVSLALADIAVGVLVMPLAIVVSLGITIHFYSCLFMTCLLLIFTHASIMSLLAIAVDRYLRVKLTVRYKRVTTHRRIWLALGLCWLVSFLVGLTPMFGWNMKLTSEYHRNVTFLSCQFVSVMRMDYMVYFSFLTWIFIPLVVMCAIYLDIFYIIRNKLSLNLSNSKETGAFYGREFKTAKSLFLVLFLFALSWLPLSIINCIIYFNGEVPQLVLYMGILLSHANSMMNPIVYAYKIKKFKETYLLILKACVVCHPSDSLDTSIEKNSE

SMILES | Activity
COc1cc(/C=N/Nc2ncnc3c2cnn3-c2ccccc2)ccc1O | Active

target: T2, Adenosine receptor A2a; assay: Binding affinity to human wild type adenosine A2A receptor expressed in Expi293F cells assessed as dissociation constant by surface plasmon resonance assay; details: not given

SMILES | Kd [µM] | Activity
O=c1cc(NCc2ccccc2)nc2ccccn12 | 131 | –
Cn1c(=O)[nH]c2ccccc2c1=O | 28.8 | –
O=C1NC(=O)C(c2cccc(Cl)c2)=C1Nc1ccc(O)c(Cl)c1 | 0.11 | –
Fc1ccc(-c2nn3ccccc3c2-c2ccncc2)cc1 [GW434756X] | 8.9 | –
O=C(Nc1ccccc1)Nc1ccccn1 | 50.9 | –
CS(=O)(=O)c1ccc(C(=O)Nc2cccc(Cl)c2)cc1 | 13.5 | –
CC(C)n1ncc2cc(C(=O)NCc3ccco3)cnc21 | 210 | –
Nc1nc(N)nc(-c2ccccc2)n1 [BENZOGUANAMINE] | 1.5 | –
O=C(Nc1n[nH]c2nc(-c3ccco3)c(Br)cc12)C1CC1 | 0.56 | –
COc1cc(/C=N/Nc2ncnc3c2cnn3-c2ccccc2)ccc1O | – | Active

target: T2, Adenosine receptor A2a; assay: Antagonist activity at human adenosine A2A receptor expressed in HEK293T cells assessed as inhibition of EC20 concentration of NECA-induced cAMP accumulation at higher concentration by GloSensor cAMP accumulation assay; type: functional, cell-based; details: filed as antagonist; procedure, shortened: as §1

SMILES | Activity
CS(=O)(=O)c1ccc(C(=O)Nc2cccc(Cl)c2)cc1 | Active

target: T6, Adenosine receptor A3 (Homo sapiens); assay: Binding affinity to human wild type adenosine A3 receptor expressed in Expi293F cells assessed as affinity off-rate by surface plasmon resonance assay; details: not given

SMILES | K [s⁻¹]
Fc1ccc(-c2nn3ccccc3c2-c2ccncc2)cc1 [GW434756X] | 0.041
O=C(Nc1n[nH]c2nc(-c3ccco3)c(Br)cc12)C1CC1 | 0.041

target: T2, Adenosine receptor A2a; assay: Antagonist activity at human adenosine A2A receptor expressed in HEK293T cells assessed as inhibition of EC20 concentration of NECA-induced cAMP accumulation by measuring fold change in potency by GloSensor cAMP accumulation assay; type: functional, cell-based; details: filed as antagonist

SMILES | Activity
O=C1NC(=O)C(c2cccc(Cl)c2)=C1Nc1ccc(O)c(Cl)c1 | Active
O=C(Nc1n[nH]c2nc(-c3ccco3)c(Br)cc12)C1CC1 | Active
COc1cc(/C=N/Nc2ncnc3c2cnn3-c2ccccc2)ccc1O | Active

target: T7, Adenosine receptor A3 (Homo sapiens, UniProt P0DMS8); assay: (§2) Binding affinity to human wild type adenosine A3 receptor expressed in Expi293F cells assessed as dissociation constant by surface plasmon resonance assay; details: not given
T7 sequence (P0DMS8 whole entry): T6 sequence (whole entry)

SMILES | Kd [µM]
O=c1cc(NCc2ccccc2)nc2ccccn12 | 200
Cn1c(=O)[nH]c2ccccc2c1=O | 18.9
Fc1ccc(-c2nn3ccccc3c2-c2ccncc2)cc1 [GW434756X] | 0.74
O=C(Nc1ccccc1)Nc1ccccn1 | 52
CS(=O)(=O)c1ccc(C(=O)Nc2cccc(Cl)c2)cc1 | 18
CC(C)n1ncc2cc(C(=O)NCc3ccco3)cnc21 | 400
Nc1nc(N)nc(-c2ccccc2)n1 [BENZOGUANAMINE] | 104

target: T6, Adenosine receptor A3 (Homo sapiens); assay: as §2; details: not given

SMILES | Activity
COc1cc(/C=N/Nc2ncnc3c2cnn3-c2ccccc2)ccc1O | Active

target: T1, Adenosine receptor A2b; assay: Binding affinity to human wild type adenosine A2B receptor expressed in Expi293F cells assessed as affinity on-rate by surface plasmon resonance assay; details: not given

SMILES | ka
Fc1ccc(-c2nn3ccccc3c2-c2ccncc2)cc1 [GW434756X] | 1.52 10^5/M/s

target: T4, Adenosine receptor A1; assay: Binding affinity to human wild type adenosine A1 receptor expressed in Expi293F cells assessed as dissociation constant by surface plasmon resonance assay; details: not given

SMILES | Kd [µM]
O=c1cc(NCc2ccccc2)nc2ccccn12 | 154
Cn1c(=O)[nH]c2ccccc2c1=O | 34.3
O=C1NC(=O)C(c2cccc(Cl)c2)=C1Nc1ccc(O)c(Cl)c1 | 2.21
Fc1ccc(-c2nn3ccccc3c2-c2ccncc2)cc1 [GW434756X] | 0.00605
O=C(Nc1ccccc1)Nc1ccccn1 | 41
CS(=O)(=O)c1ccc(C(=O)Nc2cccc(Cl)c2)cc1 | 7.6
CC(C)n1ncc2cc(C(=O)NCc3ccco3)cnc21 | 27
Nc1nc(N)nc(-c2ccccc2)n1 [BENZOGUANAMINE] | 2.21
O=C(Nc1n[nH]c2nc(-c3ccco3)c(Br)cc12)C1CC1 | 2.12
COc1cc(/C=N/Nc2ncnc3c2cnn3-c2ccccc2)ccc1O | 1.21
O[C@H]1CC[C@H](Nc2nc(-c3ccccc3)nc3[nH]ccc23)CC1 | 0.00546
